Experimental data published in PMC4358770 (Journal of medicinal chemistry, 2010).

Legend:
NTPDase3 = molecular target: T1, NTPDase3 (Homo sapiens, UniProt O75355); test: NTPDase3 hydrolysis assay; format: in vitro ADME; settings: 100 μM ATP (100% reference)
T1 sequence (O75355 1-529): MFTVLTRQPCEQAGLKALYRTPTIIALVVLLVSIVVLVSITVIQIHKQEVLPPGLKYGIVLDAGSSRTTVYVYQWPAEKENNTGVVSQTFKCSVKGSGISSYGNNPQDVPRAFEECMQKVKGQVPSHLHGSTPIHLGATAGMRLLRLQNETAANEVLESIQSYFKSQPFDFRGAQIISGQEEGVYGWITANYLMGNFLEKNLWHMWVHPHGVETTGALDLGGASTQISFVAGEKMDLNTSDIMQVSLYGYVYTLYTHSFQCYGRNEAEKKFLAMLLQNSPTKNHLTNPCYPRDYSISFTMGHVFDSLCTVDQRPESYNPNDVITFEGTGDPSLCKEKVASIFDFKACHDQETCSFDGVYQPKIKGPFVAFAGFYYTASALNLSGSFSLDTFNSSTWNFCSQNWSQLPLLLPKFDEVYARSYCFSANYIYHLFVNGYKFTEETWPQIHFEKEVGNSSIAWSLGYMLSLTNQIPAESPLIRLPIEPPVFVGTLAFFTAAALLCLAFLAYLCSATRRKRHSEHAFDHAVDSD
In short: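 Enzymes were transiently expressed in COS-7 cells. Crude protein extracts were made by sonication, 300g clearing at 4 °C and storage at −80 °C, with protein measured by Bradford. Extract was preincubated 3 min at 37 °C in Tris-Ringer buffer, pH 7.4. […] Activity of untransfected-cell extract was subtracted.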

human NPP3 = molecular target: T2, human NPP3 (Homo sapiens, UniProt O14638); test: NPP3 hydrolysis assay; format: in vitro ADME; settings: 100 μM ATP (100% reference)
T2 sequence (O14638 1-875): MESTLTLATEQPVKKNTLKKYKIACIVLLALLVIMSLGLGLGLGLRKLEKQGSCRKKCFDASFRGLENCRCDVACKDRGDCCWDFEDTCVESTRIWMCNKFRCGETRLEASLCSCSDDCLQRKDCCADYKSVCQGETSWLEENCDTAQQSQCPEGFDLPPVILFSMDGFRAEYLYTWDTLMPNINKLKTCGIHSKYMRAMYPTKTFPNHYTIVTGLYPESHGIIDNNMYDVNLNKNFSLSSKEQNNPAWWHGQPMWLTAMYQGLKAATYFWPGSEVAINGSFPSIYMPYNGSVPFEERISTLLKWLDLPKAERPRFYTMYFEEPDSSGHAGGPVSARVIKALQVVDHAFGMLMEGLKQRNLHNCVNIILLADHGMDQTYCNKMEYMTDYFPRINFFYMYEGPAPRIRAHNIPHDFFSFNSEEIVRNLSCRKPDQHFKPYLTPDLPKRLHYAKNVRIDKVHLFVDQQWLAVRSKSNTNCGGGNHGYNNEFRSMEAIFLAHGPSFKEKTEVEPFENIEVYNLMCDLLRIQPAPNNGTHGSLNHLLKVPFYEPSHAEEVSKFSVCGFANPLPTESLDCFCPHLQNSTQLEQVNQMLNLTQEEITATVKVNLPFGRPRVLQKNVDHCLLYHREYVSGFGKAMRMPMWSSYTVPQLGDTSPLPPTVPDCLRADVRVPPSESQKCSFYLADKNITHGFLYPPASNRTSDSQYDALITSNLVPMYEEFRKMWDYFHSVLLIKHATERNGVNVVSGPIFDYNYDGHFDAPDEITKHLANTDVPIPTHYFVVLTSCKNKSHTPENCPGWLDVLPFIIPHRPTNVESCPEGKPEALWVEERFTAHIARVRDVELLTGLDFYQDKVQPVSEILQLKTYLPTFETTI

## Nc1ncnc2c1ncn2[C@@H]1O[C@H](COP(=O)(O)OP(=O)(O)OP(=O)(O)O)[C@@H](O)[C@H]1O [ATP]
NTPDase3
  hydrolysis rate by NTPDase3: 533 ± 42 nmol Pi·min^−1·mg protein^−1
Human NPP3
  hydrolysis rate by NPP3: 245 nmol nucl·min^−1·mg protein^−1
